Experimental data reported in ChEMBL document CHEMBL1629600, “Multiple-dose pharmacokinetic behavior of elvucitabine, a nucleoside reverse transcriptase inhibitor, administered over 21 days with lopinavir-ritonavir in human immunodeficiency virus type 1-infected subjects” (Antimicrob Agents Chemother, 2009).

What was measured:
[1] = AUC (0 to 24 hrs) in HIV1 infected human at 5 mg after 24 hrs presence of 400 mg of Lopinavir and 100 mg of itonavir; type: ADME, organism-based; parameters: time < 24 hr, dose 5 mg; settings: plasma
Procedure, shortened: (§1)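 HIV-infected adults (3.6–5.6 log10 RNA copies/ml) given enteric-coated tablets fasting; lopinavir-ritonavir given with food 2 h later. Plasma drawn on days 1 and 21 predose and at 0.5–24 h postdose. LC-MS/MS assay, range 0.500–100 ng/ml. Noncompartmental analysis gave Cmax, Tmax, C24 (24-h concentration) and linear-trapezoidal AUC0-24. Reported as arithmetic mean (%CV), median (range).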

[2] = Cmax in HIV1 infected human at 5 mg after 24 hrs presence of 400 mg of Lopinavir and 100 mg of itonavir; type: ADME, organism-based; parameters: dose 5 mg; settings: in vivo; procedure, shortened: as §1
[3] = Tmax in HIV1 infected human at 5 mg after 24 hrs presence of 400 mg of Lopinavir and 100 mg of itonavir; type: ADME, organism-based; settings: in vivo; procedure, shortened: as §1
[4] = Drug level in HIV1 infected human plasma at 5 mg after 24 hrs presence of 400 mg of Lopinavir and 100 mg of itonavir; type: ADME; settings: read-out: Drug uptake; procedure, shortened: as §1
[5] = AUC (0 to 24 hrs) in HIV1 infected human at 10 mg after 24 hrs presence of 400 mg of Lopinavir and 100 mg of itonavir; type: ADME, organism-based; parameters: time < 24 hr, dose 10 mg; settings: plasma; procedure, shortened: as §1
[6] = Cmax in HIV1 infected human at 10 mg after 24 hrs presence of 400 mg of Lopinavir and 100 mg of itonavir; type: ADME, organism-based; parameters: dose 10 mg; settings: in vivo; procedure, shortened: as §1
[7] = Tmax in HIV1 infected human at 10 mg after 24 hrs presence of 400 mg of Lopinavir and 100 mg of itonavir; type: ADME, organism-based; settings: in vivo; procedure, shortened: as §1
[8] = Drug level in HIV1 infected human plasma at 10 mg after 24 hrs presence of 400 mg of Lopinavir and 100 mg of itonavir; type: ADME, organism-based; settings: read-out: Drug uptake; procedure, shortened: as §1
[9] = AUC (0 to 24 hrs) in HIV1 infected human at 20 mg after 24 hrs in presence of 400 mg of Lopinavir and 100 mg of itonavir administered once every 12 hrs; type: ADME, organism-based; parameters: time < 24 hr, dose 20 mg; settings: plasma; procedure, shortened: as §1
[10] = Cmax in HIV1 infected human at 20 mg after 24 hrs in presence of 400 mg of Lopinavir and 100 mg of itonavir administered once every 12 hrs; type: ADME, organism-based; parameters: dose 20 mg; settings: in vivo; procedure, shortened: as §1
[11] = Tmax in HIV1 infected human at 20 mg after 24 hrs in presence of 400 mg of Lopinavir and 100 mg of itonavir administered once every 12 hrs; type: ADME, organism-based; settings: in vivo; procedure, shortened: as §1
[12] = Drug level in HIV1 infected human plasma at 20 mg after 24 hrs in presence of 400 mg of Lopinavir and 100 mg of itonavir administered once every 12 hrs; type: ADME; settings: read-out: Drug uptake; procedure, shortened: as §1
[13] = AUC (0 to 24 hrs) in HIV1 infected human at 5 mg qd for 21 days in presence of 400 mg of Lopinavir and 100 mg of itonavir administered once every 12 hrs; type: ADME, organism-based; parameters: time < 24 hr, dose 5 mg; settings: plasma; procedure, shortened: as §1
[14] = Cmax in HIV1 infected human at 5 mg qd for 21 days in presence of 400 mg of Lopinavir and 100 mg of itonavir administered once every 12 hrs; type: ADME, organism-based; parameters: dose 5 mg; settings: in vivo; procedure, shortened: as §1
[15] = Tmax in HIV1 infected human at 5 mg qd for 21 days in presence of 400 mg of Lopinavir and 100 mg of itonavir administered once every 12 hrs; type: ADME, organism-based; settings: in vivo; procedure, shortened: as §1
[16] = Drug level in HIV1 infected human plasma at 5 mg qd for 21 days in presence of 400 mg of Lopinavir and 100 mg of itonavir administered once every 12 hrs; type: ADME, organism-based; settings: read-out: Drug uptake; procedure, shortened: as §1
[17] = Half life in HIV1 infected human at 5 mg qd for 21 days in presence of 400 mg of Lopinavir and 100 mg of itonavir administered once every 12 hrs; type: ADME, organism-based; settings: in vivo
Procedure, shortened: (§2)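 Elimination rate constant and t1/2 obtained by noncompartmental analysis after the day-21 dose, using 336 h of terminal-phase sampling. Plasma collected through day 35 (days 25, 28, 35 after stopping). Concentrations measured by LC-MS/MS, range 0.500–100 ng/ml. Eight subjects per cohort; reported as mean (%CV), median (range).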

[18] = AUC (0 to 24 hrs) in HIV1 infected human at 10 mg qd for 21 days in presence of 400 mg of Lopinavir and 100 mg of itonavir administered once every 12 hrs; type: ADME, organism-based; parameters: dose 10 mg, time < 24 hr; settings: plasma; procedure, shortened: as §1
[19] = Cmax in HIV1 infected human at 10 mg qd for 21 days in presence of 400 mg of Lopinavir and 100 mg of itonavir administered once every 12 hrs; type: ADME, organism-based; parameters: dose 10 mg; settings: in vivo; procedure, shortened: as §1
[20] = Tmax in HIV1 infected human at 10 mg qd for 21 days in presence of 400 mg of Lopinavir and 100 mg of itonavir administered once every 12 hrs; type: ADME, organism-based; settings: in vivo; procedure, shortened: as §1
[21] = Drug level in HIV1 infected human plasma at 10 mg qd for 21 days in presence of 400 mg of Lopinavir and 100 mg of itonavir administered once every 12 hrs; type: ADME, organism-based; settings: read-out: Drug uptake; procedure, shortened: as §1
[22] = Half life in HIV1 infected human at 10 mg qd for 21 days in presence of 400 mg of Lopinavir and 100 mg of itonavir administered once every 12 hrs; type: ADME, organism-based; settings: in vivo; procedure, shortened: as §2
[23] = AUC (0 to 24 hrs) in HIV1 infected human at 20 mg administered once every 48 hrs for 21 days in presence of 400 mg of Lopinavir and 100 mg of itonavir administered once every 12 hrs; type: ADME, organism-based; parameters: dose 20 mg, time < 24 hr; settings: plasma; procedure, shortened: as §1
[24] = Cmax in HIV1 infected human at 20 mg administered once every 48 hrs for 21 days in presence of 400 mg of Lopinavir and 100 mg of itonavir administered once every 12 hrs; type: ADME, organism-based; parameters: dose 20 mg; settings: in vivo; procedure, shortened: as §1
[25] = Tmax in HIV1 infected human at 20 mg administered once every 48 hrs for 21 days in presence of 400 mg of Lopinavir and 100 mg of itonavir administered once every 12 hrs; type: ADME, organism-based; settings: in vivo; procedure, shortened: as §1
[26] = Drug level in HIV1 infected human plasma at 20 mg administered once every 48 hrs for 21 days in presence of 400 mg of Lopinavir and 100 mg of itonavir administered once every 12 hrs; type: ADME, organism-based; settings: read-out: Drug uptake; procedure, shortened: as §1
[27] = Half life in HIV1 infected human at 20 mg administered once every 48 hrs for 21 days in presence of 400 mg of Lopinavir and 100 mg of itonavir administered once every 12 hrs; type: ADME, organism-based; settings: in vivo; procedure, shortened: as §2
[28] = tested on: Homo sapiens; assay: Peripheral volume of distribution with respect to the bioavailability in HIV1 infected human at 20 mg administered once every 48 hrs for 21 days in presence of 400 mg of Lopinavir and 100 mg of itonavir administered once every 12 hrs; type: ADME, organism-based; settings: in vivo
Procedure, shortened: (§3)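 Population compartmental fit to all plasma concentrations over 804 h. Two-compartment model with two first-order absorption rates, lag times per dose and first-order elimination. Relative bioavailability allowed to differ for day 1, the only dose given before lopinavir-ritonavir. Weighting 1/S², with S² = (a + b×Y)². Parameters expressed relative to F (CL/F, V/F).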

[29] = Volume of distribution at steady state with respect to the bioavailability in HIV1 infected human at 20 mg administered once every 48 hrs for 21 days in presence of 400 mg of Lopinavir and 100 mg of itonavir administered once every 12 hrs; type: ADME, organism-based; settings: in vivo, read-out: Vss/F; procedure, shortened: as §3
[30] = Terminal half life in HIV1 infected human at 20 mg administered once every 48 hrs for 21 days in presence of 400 mg of Lopinavir and 100 mg of itonavir administered once every 12 hrs; type: ADME, organism-based; settings: in vivo, read-out: beta t1/2 (converted); procedure, shortened: as §3
[31] = species: Homo sapiens; assay: Time prior to start absorption at first absorption site in HIV1 infected human at 20 mg after 24 hrs; type: ADME, organism-based; settings: in vivo; procedure, shortened: as §3
[32] = species: Homo sapiens; assay: Time prior to start absorption at second absorption site in HIV1 infected human at 20 mg after 24 hrs; type: ADME, organism-based; settings: in vivo; procedure, shortened: as §3
[33] = tested on: Homo sapiens; assay: Time prior to start absorption at first absorption site in HIV1 infected human at 20 mg administered once every 48 hrs for 21 days in presence of 400 mg of Lopinavir and 100 mg of itonavir administered once every 12 hrs; type: ADME, organism-based; settings: in vivo; procedure, shortened: as §3
[34] = tested on: Homo sapiens; assay: Time prior to start absorption at second absorption site in HIV1 infected human at 20 mg administered once every 48 hrs for 21 days in presence of 400 mg of Lopinavir and 100 mg of itonavir administered once every 12 hrs; type: ADME, organism-based; settings: in vivo; procedure, shortened: as §3
[35] = tested on: Homo sapiens; assay: Absorption rate constant at first absorption site in HIV1 infected human at 20 mg administered once every 48 hrs for 21 days in presence of 400 mg of Lopinavir and 100 mg of itonavir administered once every 12 hrs; type: ADME, organism-based; settings: in vivo; procedure, shortened: as §3
[36] = tested on: Homo sapiens; assay: Absorption rate constant at second absorption site in HIV1 infected human at 20 mg administered once every 48 hrs for 21 days in presence of 400 mg of Lopinavir and 100 mg of itonavir administered once every 12 hr; type: ADME, organism-based; settings: in vivo; procedure, shortened: as §3
[37] = Oral bioavailability in HIV1 infected human at 20 mg after 24 hrs; type: ADME, organism-based; settings: in vivo; procedure, shortened: as §3
[38] = Apparent oral clearance in HIV1 infected human at 20 mg administered once every 48 hrs for 21 days in presence of 400 mg of Lopinavir and 100 mg of itonavir administered once every 12 hrs; type: ADME, organism-based; settings: in vivo; procedure, shortened: as §3
[39] = tested on: Homo sapiens; assay: Central volume of distribution with respect to the bioavailability in HIV1 infected human at 20 mg administered once every 48 hrs for 21 days in presence of 400 mg of Lopinavir and 100 mg of itonavir administered once every 12 hrs; type: ADME, organism-based; settings: in vivo; procedure, shortened: as §3
[40] = tested on: Homo sapiens; assay: Distributional clearance with respect to the bioavailability in HIV1 infected human at 20 mg administered once every 48 hrs for 21 days in presence of 400 mg of Lopinavir and 100 mg of itonavir administered once every 12 hrs; type: ADME, organism-based; settings: in vivo; procedure, shortened: as §3

AUC(0-t) at 24 h [1]: 59.9 ng·h/mL
Cmax [2]: 7.25 ng/mL
Tmax [3]: 6.63 h
concentration at 24 h [4]: 0.832 ng/mL
AUC(0-t) at 24 h [5]: 155 ng·h/mL
Cmax [6]: 25.3 ng/mL
Tmax [7]: 3.31 h
concentration at 24 h [8]: 1.87 ng/mL
AUC at 24 h [9]: 262 ng·h/mL
Cmax [10]: 39.1 ng/mL
Tmax [11]: 3.75 h
concentration at 24 h [12]: 3.41 ng/mL
AUC at 24 h [13]: 214 ng·h/mL
Cmax [14]: 23.1 ng/mL
Tmax [15]: 7 h
concentration at 21 days [16]: 4.38 ng/mL
half-life [17]: 92.5 h
AUC at 24 h [18]: 435 ng·h/mL
Cmax [19]: 49.9 ng/mL
Tmax [20]: 3.75 h
concentration at 21 days [21]: 9.7 ng/mL
half-life [22]: 112 h
AUC at 24 h [23]: 749 ng·h/mL
Cmax [24]: 108 ng/mL
Tmax [25]: 4 h
concentration at 21 days [26]: 12 ng/mL
half-life [27]: 105 h
Vp/F [28]: 1618 L
Vd/F [29]: 1620 L
half-life [30]: 120 h
Time [31]: 0.363 h
Time [32]: 0.445 h
Time [33]: 0.341 h
Time [34]: 1.02 h
ka [35]: 0.065 h⁻¹
ka [36]: 0.42 h⁻¹
bioavailability [37]: 55.4%
CL/F [38]: 423 mL/min
Vc/F [39]: 6.43 L
CLd/F [40]: 15.4 L/h
SMILES: Nc1nc(=O)n([C@@H]2C=C[C@H](CO)O2)cc1F [ELVUCITABINE]
